In series [1] the test system is HepG2. In words: Cytotoxicity against human HepG2 cells up to 50 uM after 48 hrs by neutral red assay. In kind it is cell-based. Particulars: hepg2, 48 h; call rule not given here.
Series [2] concerns RAW264.7. Put plainly: Cytotoxicity against mouse RAW264.7 cells up to 50 uM after 48 hrs by neutral red assay. In kind it is cell-based. Particulars: raw264.7, 48 h.
The target of series [3] is T1, Nitric oxide synthase, inducible (Mus musculus, UniProt P29477).
T1 sequence (P29477 whole entry): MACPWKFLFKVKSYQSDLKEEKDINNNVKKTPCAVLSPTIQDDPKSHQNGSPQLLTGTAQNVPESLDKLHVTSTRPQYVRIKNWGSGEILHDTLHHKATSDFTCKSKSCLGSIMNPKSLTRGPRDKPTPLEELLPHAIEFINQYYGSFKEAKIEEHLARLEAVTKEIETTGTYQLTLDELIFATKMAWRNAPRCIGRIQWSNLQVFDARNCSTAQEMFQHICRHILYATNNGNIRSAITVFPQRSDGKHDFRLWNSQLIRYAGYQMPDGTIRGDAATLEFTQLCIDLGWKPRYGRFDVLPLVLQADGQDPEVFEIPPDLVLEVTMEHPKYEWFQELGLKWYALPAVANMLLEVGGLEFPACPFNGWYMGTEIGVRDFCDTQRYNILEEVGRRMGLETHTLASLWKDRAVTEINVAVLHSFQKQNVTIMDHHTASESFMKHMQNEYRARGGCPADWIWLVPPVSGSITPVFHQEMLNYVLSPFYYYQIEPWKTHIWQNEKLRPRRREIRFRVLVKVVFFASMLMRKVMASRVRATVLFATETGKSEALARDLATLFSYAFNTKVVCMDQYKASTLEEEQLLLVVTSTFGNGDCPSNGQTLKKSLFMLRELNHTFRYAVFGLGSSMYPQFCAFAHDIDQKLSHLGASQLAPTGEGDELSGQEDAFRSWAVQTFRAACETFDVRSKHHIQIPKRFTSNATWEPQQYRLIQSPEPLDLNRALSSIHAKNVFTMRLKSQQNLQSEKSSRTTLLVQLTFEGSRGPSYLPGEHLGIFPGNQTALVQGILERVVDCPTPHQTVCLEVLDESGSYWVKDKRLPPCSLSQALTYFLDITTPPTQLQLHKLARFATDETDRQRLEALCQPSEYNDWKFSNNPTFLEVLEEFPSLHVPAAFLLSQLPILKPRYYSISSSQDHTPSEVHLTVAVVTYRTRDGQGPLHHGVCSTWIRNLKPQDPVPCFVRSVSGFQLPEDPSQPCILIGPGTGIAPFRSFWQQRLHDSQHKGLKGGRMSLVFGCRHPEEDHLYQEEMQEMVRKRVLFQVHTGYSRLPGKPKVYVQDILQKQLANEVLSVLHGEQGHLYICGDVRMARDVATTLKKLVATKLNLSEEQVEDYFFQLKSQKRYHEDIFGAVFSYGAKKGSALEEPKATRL
In words: Inhibition of iNOS in mouse RAW264.7 cells assessed as LPS-induced nitric oxide production treated for 30 mins followed by LPS challenge measured after 24 hrs by Griess reagent method. It is filed as cell-based. The method in brief: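 RAW264.7 macrophages were grown in phenol red-free RPMI with 10% bovine calf serum. Cells were seeded at 100 000 per well and grown 24 h to at least 75% confluency. Compound was added 30 min before LPS 5 μg/mL, then incubated 24 h. Supernatant nitrite was measured by Griess reagent; percent inhibition is versus vehicle, with IC50 from dose-response curves. Positive control: parthenolide.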
For orientation: Griess reagent forms a coloured azo dye with nitrite.

Series [4] can be described thus: Inhibition of PMA-induced NFkappaB transcriptional activity in human SW1353 cells treated for 30 mins followed by PMA challenge measured after 6 to 8 hrs by luciferase reporter gene assay. It is filed as cell-based. The method in brief:
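After 24 h they were pretreated with compound for 30 min, then stimulated with PMA 70 ng/mL for 6−8 h. Percent decrease in luciferase is relative to vehicle. Positive control: parthenolide.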
A general note: A reporter such as luciferase makes a cellular process visible.

In series [5] the test system is HepG2. In words: Antioxidant activity in human HepG2 cells assessed as inhibition of ABAP-induced intracellular peroxyl radical scavenging activity by measuring ROS production measured every 5 mins for 1 hr by fluorescence assay.
Series [6] concerns the target T2, Growth/differentiation factor 15 (Homo sapiens) (UniProt Q99988).
T2 sequence (whole entry): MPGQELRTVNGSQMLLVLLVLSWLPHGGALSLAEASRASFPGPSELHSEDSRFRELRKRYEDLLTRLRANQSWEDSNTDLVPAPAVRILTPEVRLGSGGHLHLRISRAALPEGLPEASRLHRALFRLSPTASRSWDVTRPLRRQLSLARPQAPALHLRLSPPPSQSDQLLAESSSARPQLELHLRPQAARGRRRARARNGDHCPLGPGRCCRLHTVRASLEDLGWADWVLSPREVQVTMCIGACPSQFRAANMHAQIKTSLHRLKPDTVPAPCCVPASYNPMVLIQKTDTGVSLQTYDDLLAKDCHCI
Put plainly: Activation of NAG-1 in human SW1353 cells at 20 uM after 24 hrs by luciferase reporter gene assay relative to vehicle-treated control. It is filed as cell-based. The essentials:
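SW1353 chondrosarcoma cells in DMEM/F12 with 10% FBS were electroporated (160 V, one 70 ms pulse) with 25 μg […]. Cells were seeded at 1 × 10^5 per well, then dosed 24 h later for 24 h. Luciferase light output gave fold induction versus vehicle. Positive control: diclofenac.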

The target in series [7] is T3, Peroxisome proliferator-activated receptor gamma (Homo sapiens) (UniProt P37231).
T3 sequence (whole entry): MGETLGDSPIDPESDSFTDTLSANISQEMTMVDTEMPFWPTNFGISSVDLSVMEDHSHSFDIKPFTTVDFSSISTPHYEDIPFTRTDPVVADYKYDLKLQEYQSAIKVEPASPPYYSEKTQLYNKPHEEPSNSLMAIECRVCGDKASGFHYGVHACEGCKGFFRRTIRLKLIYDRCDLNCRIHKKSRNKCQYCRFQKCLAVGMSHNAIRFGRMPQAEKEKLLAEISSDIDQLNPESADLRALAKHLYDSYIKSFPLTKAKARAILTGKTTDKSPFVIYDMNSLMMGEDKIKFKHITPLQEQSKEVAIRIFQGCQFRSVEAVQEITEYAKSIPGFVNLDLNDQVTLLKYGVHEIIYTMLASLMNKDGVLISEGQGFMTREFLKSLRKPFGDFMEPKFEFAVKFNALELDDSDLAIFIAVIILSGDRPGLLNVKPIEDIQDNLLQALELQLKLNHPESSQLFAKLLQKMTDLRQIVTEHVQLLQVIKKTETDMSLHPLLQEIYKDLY
In words: Activation of PPARgamma in human HepG2 cells at 25 uM after 24 hrs by luciferase reporter gene assay relative to vehicle-treated control. In kind it is cell-based. The essentials:
(§1)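 HepG2 cells in DMEM with 10% FBS were electroporated at 160 V with a single 70 ms pulse. Plasmid pairs were pSG5-PPARα + PPRE X3-tk-luc, pCMV-rPPARγ + pPPREaP2-tk-luc, or pCMX-hLXRα + LXRE-tk-luc. Cells were seeded at 5 × 10^4 per well, grown 24 h, then dosed. After 24 h the cells were lysed and luciferase read. Fold induction is versus vehicle. Positive controls: ciprofibrate, rosiglitazone, 25-hydroxycholesterol.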

Series [8] deals with T4, Peroxisome proliferator-activated receptor alpha (Homo sapiens) (UniProt Q07869).
T4 sequence (whole entry): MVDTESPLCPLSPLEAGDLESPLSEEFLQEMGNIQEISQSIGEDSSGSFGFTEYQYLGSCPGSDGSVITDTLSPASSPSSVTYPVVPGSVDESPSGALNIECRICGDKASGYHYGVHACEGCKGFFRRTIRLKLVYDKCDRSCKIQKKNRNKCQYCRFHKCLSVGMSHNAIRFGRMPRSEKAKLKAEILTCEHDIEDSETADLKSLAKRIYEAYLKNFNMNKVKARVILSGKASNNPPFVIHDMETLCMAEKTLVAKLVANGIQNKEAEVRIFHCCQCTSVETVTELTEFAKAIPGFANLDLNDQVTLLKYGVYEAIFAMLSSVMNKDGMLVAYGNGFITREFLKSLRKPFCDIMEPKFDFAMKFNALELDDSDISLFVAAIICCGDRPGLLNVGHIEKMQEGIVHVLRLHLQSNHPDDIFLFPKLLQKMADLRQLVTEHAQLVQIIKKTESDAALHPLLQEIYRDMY
Put plainly: Activation of PPARalpha in human HepG2 cells at 25 uM after 24 hrs by luciferase reporter gene assay relative to vehicle-treated control. It is filed as cell-based. The essentials: as §1

Series [9] concerns the target T5, Oxysterols receptor LXR-alpha (Homo sapiens) (UniProt Q13133).
T5 sequence (whole entry): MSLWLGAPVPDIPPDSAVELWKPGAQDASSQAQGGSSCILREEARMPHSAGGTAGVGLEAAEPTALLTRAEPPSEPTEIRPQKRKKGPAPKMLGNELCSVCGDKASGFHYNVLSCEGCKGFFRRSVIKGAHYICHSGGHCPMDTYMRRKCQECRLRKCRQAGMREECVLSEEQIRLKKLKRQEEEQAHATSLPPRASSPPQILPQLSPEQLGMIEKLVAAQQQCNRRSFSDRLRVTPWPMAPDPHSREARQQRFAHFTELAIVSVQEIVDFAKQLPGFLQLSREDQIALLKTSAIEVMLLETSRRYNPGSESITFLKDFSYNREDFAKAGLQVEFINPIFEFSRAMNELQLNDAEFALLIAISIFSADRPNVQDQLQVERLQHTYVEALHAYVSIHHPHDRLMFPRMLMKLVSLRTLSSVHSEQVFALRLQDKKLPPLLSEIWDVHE
Put plainly: Activation of LXRalpha in human HepG2 cells at 25 uM after 24 hrs by luciferase reporter gene assay relative to vehicle-treated control. It is filed as cell-based. The method in brief:
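HepG2 cells in DMEM with 10% FBS, electroporated (160 V, single 70 ms pulse) with pCMX-hLXRα plus LXRE-tk-luc plasmids; plated at 5 × 10^4 cells/well and grown 24 h. Treated with test compounds for 24 h, then lysed for luciferase read-out. Fold induction calculated against vehicle control; 25-hydroxycholesterol as positive control.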

[10] abbreviates: Homo sapiens, SW1353, read-out: IC50.

Some results are limits rather than exact numbers.

The IC50 is the midpoint of a concentration-inhibition curve.

For the compound `COC(=O)[C@]12C[C@@H](O)[C@@H](O)[C@H](O1)[C@@H](COC(=O)/C=C/c1ccc(O)c(O)c1)O2` (relative stereo), the Activity result in series [1] and in series [2] was “Non-toxic” each time. Moreover, the figures for the IC50 result in series [3] (raw264.7), in series [4] (sw1353) and in [5] were “Not Active”, “Not Active” and 86 µM, respectively.
In series [6], `O=C(O)Cc1ccccc1Nc1c(Cl)cccc1Cl` yielded a fold change (FC) of 2.65.
Turning to `COC(=O)[C@]12C[C@@H](OC(=O)/C=C/c3ccc(O)c(O)c3)[C@@H](O)[C@H](O1)[C@@H](COC(=O)/C=C/c1ccc(O)c(O)c1)O2` (relative stereo), the Activity entry in series [1] and in series [2] was “Non-toxic” each time. Further, the IC50 result is “Not Active” in series [3] (raw264.7), “Not Active” in [4] (sw1353) and 34.5 µM in [5].
With `O=C(/C=C/c1ccc(O)c(O)c1)OC[C@H]1O[C@@]2(C(=O)O)C[C@@H](OC(=O)/C=C/c3ccc(O)c(O)c3)[C@@H](OC(=O)/C=C/c3ccc(O)c(O)c3)[C@H]1O2` (relative stereo), the Activity result in [1] and in series [2] was “Non-toxic” each time. Also, the IC50 entry is “Not Active” in [3] (raw264.7), “Not Active” in [4] (sw1353) and 59.5 µM in [5].
Turning to `O=C(/C=C/c1ccc(O)c(O)c1)OC[C@H]1O[C@@]2(C(=O)O)C[C@@H](O)[C@@H](O)[C@@H]1O2` (relative stereo), the Activity result in series [1] and in series [2] was “Non-toxic” each time. Moreover, the IC50 entry was “Not Active” in [3] (raw264.7), “Not Active” in series [4] (sw1353) and more than 100 µM in [5].
On to `C=C1C(=O)O[C@@H]2C3O[C@]3(C)CC/C=C(\C)CC[C@@H]12` (some centres not stated), for which the IC50 in [3] (read-out: IC50) is 1.05 µM; in series [4] (setting [10]), 1.63 µM.
With `COC(=O)[C@]12C[C@@H](OC(=O)/C=C/c3ccc(O)c(O)c3)[C@@H](OC(=O)/C=C/c3ccc(O)c(O)c3)[C@@H](O1)[C@@H](COC(=O)/C=C/c1ccc(O)c(O)c1)O2` (relative stereo), the Activity entry in [1] and in [2] was “Non-toxic” each time. Also, the figures for the half-inhibitory concentration (IC50) entry in series [3] (raw264.7), in series [4] (setting [10]) and in [5] were “Not Active”, 42 µM and 26 µM, respectively.
Turning to `CC1(COc2ccc(CC3SC(=O)NC3=O)cc2)CCCCC1` (configuration not stated), the fold change (FC) in series [7] stood at 3.65.
As for `CC(C)(Oc1ccc(C2CC2(Cl)Cl)cc1)C(=O)O` (configuration not stated), in series [8], the fold change (FC) was determined as 4.35.
Take `O=c1c(O)c(-c2ccc(O)c(O)c2)oc2cc(O)cc(O)c12` [QUERCETIN]: in series [5], the IC50 worked out at 11 µM.
The compound `C[C@H](CCCC(C)(C)O)[C@H]1CC[C@H]2[C@@H]3CC=C4C[C@@H](O)CC[C@]4(C)[C@H]3CC[C@]12C` had a fold change (FC) in series [9] of 4.67.
As for `O=C(/C=C/c1ccc(O)c(O)c1)OC[C@H]1O[C@@]2(C(=O)O)C[C@@H](OC(=O)/C=C/c3ccc(O)c(O)c3)[C@@H](O)[C@@H]1O2` (relative stereo), the Activity result in series [1] and in series [2] was “Non-toxic” in each case. For the same compound, the IC50 entry in series [3] (raw264.7) is “Not Active”; in series [4] (sw1353), “Not Active”; in series [5] it was 79 µM.

(Values after ChEMBL document CHEMBL3120163, “Octulosonic acid derivatives from Roman chamomile (Chamaemelum nobile) with activities against inflammation and metabolic disorder” (J Nat Prod, 2014).)
